ChEMBL document CHEMBL1124158, “Importance of the N-terminal domain of the type II angiotensin antagonist sarmesin for receptor blockade” (J Med Chem, 1988)

Experiments:
Rattus norvegicus [1] = organism: Rattus norvegicus; experiment: Agonistic activity determined by matching the response with an equivalent response to ANG II (human)-evaluated in rat uterus bioassay; type: functional
Outline: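 Uterine horns (defatted) from diethylstilbestrol-primed virgin Sprague-Dawley rats (150-250 g), halved, held under 1 g tension in a 3-mL bath: 150 mM NaCl, 5.6 mM KCl, 0.18 mM NaHCO₃, 1.4 mM glucose, pH 7.0, oxygen-gassed. Isotonic contractions recorded. Agonist activity expressed relative to an equivalent contraction produced by human ANG II.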

Rattus norvegicus [2] = organism: Rattus norvegicus; experiment: Negative logarithm of the concentration of compound required to reduce the response of EC50 dose of ANG II to the response to half the EC50 dose; type: functional, organism-based; conditions: read-out: pA2 (converted)
Outline: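 Rat isolated uterus: defatted horns from diethylstilbestrol-primed virgin Sprague-Dawley rats (150-250 g), halved, 1 g tension, 3-mL bath of 150 mM NaCl, 5.6 mM KCl, 0.18 mM NaHCO₃, 1.4 mM glucose, pH 7.0, oxygenated. Isotonic contractions to human ANG II. pA2 = −log antagonist concentration lowering the EC50-dose response to that of half the EC50 dose.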

CC[C@H](C)[C@H](NC(=O)[C@@H]1CCCN1C(=O)[C@H](Cc1c[nH]cn1)NC(=O)[C@@H](NC(=O)[C@H](Cc1ccc(O)cc1)NC(=O)[C@@H](NC(=O)[C@H](CCCN=C(N)N)NC(=O)CNC)C(C)C)[C@@H](C)CC)C(=O)O
Activity (Rattus norvegicus [1]): <0.01%
Kb (Rattus norvegicus [2]): 7.94 nM
